Screening results deposited in PubChem BioAssay by several laboratories.
AHR activator: activates the human aryl hydrocarbon receptor | AHR-responsive luciferase reporter cells, luminescence | activation, % at 5 µM | 320,000 tested, 2.5% active | P35869 | AID 2796; in the data active = activation above about 47%;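 also: 0% = vehicle wells and 100% = reference agonist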
HSF1 inhib: HSF1 inhibition; NIH3T3-HGL HSE-luciferase, MG132-induced, luminescence 8 h; stronger effect = lower value; activity change, negative = inhibition, % at 7.5 µM (by protocol); 300,000 tested, 0.77% active; AID 2098;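 active = more than half of replicate wells show activity change below -50%, luminescence cut by over half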;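 also: luciferase reports HSF-1 transcriptional activity via heat shock element; 0% = median of DMSO wells and -100% = zero luminescence signal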
PolyA inhibitor: blocks polyadenylation in yeast reporter cells; S. cerevisiae SKY197-pL101 polyadenylation reporter, beta-gal luminescence; efflux-impaired pdr1/pdr3 knockout yeast; score 100 = 6 SD above DMSO; AID 1875; 300,000 tested, 0.02% active; activity score, % at 12 µM;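 active = lowest replicate activity score at least 50, where 100 means six control SD above control mean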;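 also: yeast exposed to compound for 9 h at 30 °C; higher score means more reporter readthrough which indicates perturbed polyadenylation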
STAT3 act-1: activators of IL-6 induced STAT3 signaling | U3A cells, IL-6 STAT3-luciferase reporter, luminescence; 100% = signal with IL-6 EC80 alone | activation (% of control), % at 5.6 µM | 190,000 tested, 0.91% active;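 active = activation above the screen-wide mean of compound activation plus 3 SD, cut at about 130% in these data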;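 also: 0% = background luminescence of wells with medium and substrate only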
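Material: human STAT1-deficient U3A cells with stable STAT3-luciferase reporter / Probe or stimulus: IL-6 stimulus at 33 ng/mL final / Schedule: 1 h compound pre-exposure, 6 h IL-6 stimulation, 37 °C / Technique: luminescence / Read-out basis: percent of IL-6-only median luminescence / Control set: IL-6-only high control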
PERK inh: blocks human PERK kinase | inhibition, % at 5.6 µM | CHO PERK-DD fusion, SEAP luminescence translation reporter | 220,000 tested, 0.17% active | AID 1416;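 active = inhibition above the mean inhibition of all tested compounds plus 3 SD, set separately per screening campaign, cut at about 2.9% in these data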;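 also: PERK kinase domain activated by AP20187 dimerizer at 100 nM; 0% = DMSO with dimerizer and 100% = rapamycin at 8.4 µM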
Hsp70 act: Hsp70 transcriptional activation, primary screen; 200,000 tested, 0.04% active; HeLa Hsp70 promoter luciferase reporter, luminescence; scaled: vehicle 0, proteasome-inhibitor control 100%; activation, % at 10 µM;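 active = activation above the mean across all tested compounds plus 3 SD, cutoff set per campaign, cut at about 5.5% in these data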;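 also: 100% = MG132 at 30 µM as the positive control and 0% = DMSO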
STAT3 act-2: confirmation of STAT3 signaling activators | shares compounds with STAT3 act-1 | U3A STAT3-luciferase reporter, IL-6 potentiation, luminescence; U3A cells lack STAT1; 100 means same as IL-6 alone | potentiation (% of control), % at 5.7 µM | 1,200 tested, 64% active;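 active = percent activation of the STAT3 luciferase reporter above a set limit taken from the earlier primary screen, cut at about 130% in these data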;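 also: 0% = background signal of medium plus substrate and 100% = median of IL-6 with DMSO wells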
NFkB act STAT3ct: NF-kappaB activation in STAT3 activator counter-screen; shares compounds with STAT3 act-1; human cells, NF-kappaB reporter activation; activation (% of control), % at 5.7 µM; 1,200 tested, 11% active; AID 1309; in the data active = activation above about 120%;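 also: reporter induced by TNF-alpha stimulation; 100% = median of stimulated DMSO wells and 0% = no signal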
STAT1 act: activates STAT1, counter-screen to STAT3 activators; 1,200 tested, 13% active; activation (% of control), % at 5.7 µM; NIH 3T3 STAT1-luciferase reporter, IFN-gamma, luminescence; AID 1318; shares compounds with STAT3 act-1;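 active = activation above the solvent-only control well mean plus 3 SD, set per screening run, cut at about 120% in these data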;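 also: 100% = IFN-gamma with DMSO median signal so 100% means no change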
Numbers without * were called inactive; nt = no result given. In the library only some 3.6% were active in any assay of this set; here they are far more common.

SMILES	AHR activator	HSF1 inhib	PolyA inhibitor	STAT3 act-1	PERK inh	Hsp70 act	STAT3 act-2	NFkB act STAT3ct	STAT1 act
CCc1nnc(N/N=C/c2ccc(-c3ccc([N+](=O)[O-])cc3)o2)n1N	24	36	7	102	1	0	nt	nt	nt
COc1ccc(C2=Nn3c(nnc3-c3ccccc3OC)SC2)cc1OC	35	-16	14	150*	-1	0	127	128*	94
O=C(O)c1ccc(CNC(=O)c2ccc(C(F)(F)F)cc2)cc1	14	1	12	149*	0	0	168*	104	105
COc1cccc2sc(NNC(=O)COc3ccccc3)nc12	51*	0	-5	100	0	0	nt	nt	nt
Cc1cc(SCC(=O)c2ccc(O)c(O)c2)nc2ccccc12	-3	0	-12	91	0	0	nt	nt	nt
Cc1c(C(=O)N2CCC3(CC2)CC(=O)c2ccccc2O3)cccc1[N+](=O)[O-]	2	-2	-2	nt	nt	nt	nt	nt	nt
N/C(=N\OC(=O)c1cc(Br)ccc1Cl)c1cccnc1	25	9	-17	138*	0	0	132	113	113
O=S(=O)(Nc1nc2ccccc2s1)c1cc(F)ccc1F	18	-5	12	nt	nt	nt	nt	nt	nt
O=C/C(=C\Nc1ccccn1)c1nc2ccccc2o1	21	9	17	158*	0	0	144*	114	100
CN(C(=O)CSc1nnc(-c2c[nH]c3ccccc23)n1C1CC1)C1CCS(=O)(=O)C1 (stereo unspecified)	19	nt	nt	nt	nt	nt	nt	nt	nt
CC(=O)N1N=C(c2ccccc2O)OC1(C)CC(=O)Nc1ccccc1 (stereo unspecified)	29	0	2	139*	1	1	140*	99	97
CC1C(=O)N2CCCc3cc(S(=O)(=O)N(C)c4ccccc4)cc1c32 (stereo unspecified)	1	-4	-4	nt	nt	nt	nt	nt	nt
COc1ccc(-c2oc3ccc(N4CCOCC4)cc3c2C#CCO)cc1	41	7	-21	nt	nt	nt	nt	nt	nt
O=C(CNCc1ccc(F)cc1)Nc1cc(S(=O)(=O)N2CCOCC2)ccc1Cl	0	nt	nt	nt	nt	nt	nt	nt	nt
CC(=O)Nc1ccc(N=Nc2c(C)[nH]n(C(N)=S)c2=O)cc1	5	9	-4	103	1	0	nt	nt	nt
COc1cccc(-c2cc(C(F)(F)F)c3c(N)c(C#N)sc3n2)c1	55*	0	-7	153*	1	0	134*	97	101
COC(=O)c1cc2c(N)c(C(=O)c3ccccc3)sc2nc1C(OC)OC	3	6	4	nt	-1	nt	nt	nt	nt
CCOC(=O)c1cc2c(C)nn(-c3ccccc3)c2s1	4	1	-19	148*	0	0	131	105	110
Oc1ccc(-c2csc(Nc3ccccn3)n2)cc1O	31	3	6	nt	nt	nt	nt	nt	nt
CCOc1ccc(NC(=O)c2[nH]c(C)c(C(C)=O)c2C)cc1	21	-16	-11	nt	nt	nt	nt	nt	nt
COc1ccnc(Nc2ccc(C)c(C)c2)c1C#N	15	-6	-1	143*	0	0	105	95	98
O=C(c1ccco1)[C@@H]1[C@@H]2C(=O)N(c3ccc(Br)cc3)C(=O)[C@@H]2C2c3ccccc3C=CN21 (stereo partly specified)	nt	nt	nt	142*	0	0	125	106	106
COc1cc(-c2nc(-c3ccccc3)c(-c3cccs3)[nH]2)cc(OC)c1O	5	2	-11	93	0	0	nt	nt	nt
